ChEMBL document CHEMBL4350995, “Synthesis and antiproliferative activity of culicinin D analogues containing simplified AHMOD-based residues” (Eur J Med Chem, 2019)
Numbered stars: 1 amine (or outer) side, 2 acyl side, 3 side chain; on linkers, the order of the positions; unused ones are H or OH. Square brackets hold non-standard residues; d marks the D form. Peptide text beside a SMILES is read from it. * marks the point of attachment. X3 = CCC(=O)C[C@@H](O)C[C@@H](C)C[C@H](N[*:1])C(=O)[*:2]; X8 = CCC(=O)C[C@H](O)C[C@@H](C)C[C@H](N[*:1])C(=O)[*:2]; X2 = CCCC[C@@H](O)C[C@@H](C)C[C@H](N[*:1])C(=O)[*:2]; X6 = CCCC[C@H](O)C[C@@H](C)C[C@H](N[*:1])C(=O)[*:2]; X4 = CCCCCCCC[C@@H](C)C[C@H](N[*:1])C(=O)[*:2]; Nva(5-pentanoyl) = CCCCC(=O)CCC[C@H](N)C(=O)O; X1 = CCCCCC[C@@H](C)C[C@H](N[*:1])C(=O)[*:2]; NH((S)CH(Me)CH2NHC2H4OH) = C[C@@H](CNCCO)N*; X9 = CCC(=O)CC(O)CCC[C@H](N[*:1])C(=O)[*:2]; X5 = CCCCCCC(=O)CCC[C@H](N[*:1])C(=O)[*:2]; Gly(decyl) = CCCCCCCCCC[C@H](N)C(=O)O; X7 = O=C([C@H](CCCCO)N[*:1])[*:2]; Aoc(2) = CCCCCC[C@H](N)C(=O)O; hSer = N[C@@H](CCO)C(=O)O; Aib = CC(C)(N)C(=O)O; Butyryl = CCCC(=O)*; βAla = NCCC(=O)O

What was measured:
Assay type in all cases: functional, cell-based
[1] = system: MDA-MB-468; assay: Antiproliferative activity against human MDA-MB-468 cells incubated for 5 days by SRB assay; details: MDA-MB-468, 120 h
How it was run: (§1)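 STR-authenticated cells, <3 months passage, in DMEM + 10% FCS at 37 °C, 5% CO2, were seeded at 2000 cells/well and attached overnight. They were then exposed in duplicate to 3-fold serial dilutions from a 30 mM DMSO stock for 5 days. Staining was with sulphorhodamine B. IC50 was interpolated from 4-parameter logistic fits versus peptide-free controls on the same plate. Values are mean ± SEM, n = 2–3 independent experiments.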

[2] = system: NCI-H460; assay: Antiproliferative activity against human NCI-H460 cells incubated for 5 days by SRB assay; details: NCI-H460, 120 h
How it was run: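 Cultured in alpha MEM + 5% FCS, 37 °C, 5% CO2; STR-authenticated, <3 months passage. Seeded at 300 cells/well and attached overnight, then given duplicate 3-fold serial dilutions of peptide (30 mM DMSO stock) for 5 days. Read-out was sulphorhodamine B staining. IC50 was interpolated from a 4-parameter logistic fit versus peptide-free controls. Values are mean ± SEM of 2–3 independent experiments.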

[3] = system: T47D; assay: Antiproliferative activity against human T47D cells incubated for 5 days by SRB assay; details: 120 h
How it was run: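 Cells were grown in RPMI + 10% FCS (37 °C, 5% CO2, STR-authenticated, <3 months passage) and seeded at 1500 cells/well. After overnight attachment they received 3-fold serial dilutions (30 mM DMSO stock) in duplicate for 5 days. Total cells were measured by sulphorhodamine B staining. IC50 was interpolated from a 4-parameter logistic fit against same-plate untreated controls. Values are mean ± SEM, n = 2–3.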

[4] = system: SK-BR-3; assay: Antiproliferative activity against human SKBR3 cells incubated for 5 days by SRB assay; details: SK-BR-3, 120 h; how it was run: as §1

| SMILES | IC50 [1] [µM] | IC50 [2] [µM] | IC50 [3] [µM] | IC50 [4] [µM] |
| --- | --- | --- | --- | --- |
| CCCCCC[C@@H](C)C[C@H](NC(=O)C(C)(C)NC(=O)C(C)(C)NC(=O)[C@H](C[C@H](C)C[C@@H](O)CC(=O)CC)NC(=O)[C@@H]1CCCN1C(=O)CCC)C(=O)N[C@@H](CC(C)C)C(=O)NC(C)(C)C(=O)N[C@@H](CC(C)C)C(=O)NCCC(=O)N[C@@H](C)CNCCO (Butyryl-P[X8][Aib][Aib][X1]L[Aib]L[βAla]-{NH((S)CH(Me)CH2NHC2H4OH)}) | 0.008 | 0.005 | 0.005 | 0.032 |
| CCCCCC[C@@H](C)C[C@H](NC(=O)C(C)(C)NC(=O)C(C)(C)NC(=O)[C@H](CC(C)C)NC(=O)[C@@H]1CCCN1C(=O)CCC)C(=O)N[C@@H](CC(C)C)C(=O)NC(C)(C)C(=O)N[C@@H](CC(C)C)C(=O)NCCC(=O)N[C@@H](C)CNCCO (Butyryl-PL[Aib][Aib][X1]L[Aib]L[βAla]-{NH((S)CH(Me)CH2NHC2H4OH)}) | 0.09 | 0.13 | 0.07 | 0.28 |
| CCCCCC[C@@H](C)C[C@H](NC(=O)C(C)(C)NC(=O)C(C)(C)NC(=O)[C@H](C[C@H](C)C[C@H](O)CC(=O)CC)NC(=O)[C@@H]1CCCN1C(=O)CCC)C(=O)N[C@@H](CC(C)C)C(=O)NC(C)(C)C(=O)N[C@@H](CC(C)C)C(=O)NCCC(=O)N[C@@H](C)CNCCO (Butyryl-P[X3][Aib][Aib][X1]L[Aib]L[βAla]-{NH((S)CH(Me)CH2NHC2H4OH)}) | 0.011 | 0.008 | 0.007 | 0.035 |
| CCCCCCCC[C@@H](C)C[C@H](NC(=O)[C@@H]1CCCN1C(=O)CCC)C(=O)NC(C)(C)C(=O)NC(C)(C)C(=O)N[C@@H](C[C@H](C)CCCCCC)C(=O)N[C@@H](CC(C)C)C(=O)NC(C)(C)C(=O)N[C@@H](CC(C)C)C(=O)NCCC(=O)N[C@@H](C)CNCCO (Butyryl-P[X4][Aib][Aib][X1]L[Aib]L[βAla]-{NH((S)CH(Me)CH2NHC2H4OH)}) | 0.04 | 0.037 | 0.031 | 0.236 |
| CCCCCC[C@@H](C)C[C@H](NC(=O)C(C)(C)NC(=O)C(C)(C)NC(=O)[C@H](C[C@H](C)C[C@H](O)CCCC)NC(=O)[C@@H]1CCCN1C(=O)CCC)C(=O)N[C@@H](CC(C)C)C(=O)NC(C)(C)C(=O)N[C@@H](CC(C)C)C(=O)NCCC(=O)N[C@@H](C)CNCCO (Butyryl-P[X2][Aib][Aib][X1]L[Aib]L[βAla]-{NH((S)CH(Me)CH2NHC2H4OH)}) | 0.111 | 0.126 | 0.197 | 0.327 |
| CCCCCC[C@@H](C)C[C@H](NC(=O)C(C)(C)NC(=O)C(C)(C)NC(=O)[C@H](CCCC(O)CC(=O)CC)NC(=O)[C@@H]1CCCN1C(=O)CCC)C(=O)N[C@@H](CC(C)C)C(=O)NC(C)(C)C(=O)N[C@@H](CC(C)C)C(=O)NCCC(=O)N[C@@H](C)CNCCO (stereo partly drawn) (Butyryl-P[X9][Aib][Aib][X1]L[Aib]L[βAla]-{NH((S)CH(Me)CH2NHC2H4OH)}) | 0.07 | 0.19 | 0.08 | 0.5 |
| CCCCCC[C@@H](C)C[C@H](NC(=O)C(C)(C)NC(=O)C(C)(C)NC(=O)[C@H](C[C@H](C)C[C@@H](O)CCCC)NC(=O)[C@@H]1CCCN1C(=O)CCC)C(=O)N[C@@H](CC(C)C)C(=O)NC(C)(C)C(=O)N[C@@H](CC(C)C)C(=O)NCCC(=O)N[C@@H](C)CNCCO (Butyryl-P[X6][Aib][Aib][X1]L[Aib]L[βAla]-{NH((S)CH(Me)CH2NHC2H4OH)}) | 0.297 | 0.234 | 0.264 | > 0.5 |
| CCCCCCC(=O)CCC[C@H](NC(=O)[C@@H]1CCCN1C(=O)CCC)C(=O)NC(C)(C)C(=O)NC(C)(C)C(=O)N[C@@H](C[C@H](C)CCCCCC)C(=O)N[C@@H](CC(C)C)C(=O)NC(C)(C)C(=O)N[C@@H](CC(C)C)C(=O)NCCC(=O)N[C@@H](C)CNCCO (Butyryl-P[X5][Aib][Aib][X1]L[Aib]L[βAla]-{NH((S)CH(Me)CH2NHC2H4OH)}) | 0.008 | 0.005 | 0.006 | 0.018 |

Further lines, results first:

| IC50 [1] [µM] | IC50 [2] [µM] | IC50 [3] [µM] | IC50 [4] [µM] | SMILES |
| --- | --- | --- | --- | --- |
| 0.14 | 0.19 | 0.17 | 0.24 | CCCCCC[C@@H](C)C[C@H](NC(=O)C(C)(C)NC(=O)C(C)(C)NC(=O)[C@H](CCCCCC)NC(=O)[C@@H]1CCCN1C(=O)CCC)C(=O)N[C@@H](CC(C)C)C(=O)NC(C)(C)C(=O)N[C@@H](CC(C)C)C(=O)NCCC(=O)N[C@@H](C)CNCCO (Butyryl-P[Aoc(2)][Aib][Aib][X1]L[Aib]L[βAla]-{NH((S)CH(Me)CH2NHC2H4OH)}) |
| 0.01 | 0.01 | 0.01 | 0.03 | CCCCCC[C@@H](C)C[C@H](NC(=O)C(C)(C)NC(=O)C(C)(C)NC(=O)[C@H](CCCC(=O)CCCC)NC(=O)[C@@H]1CCCN1C(=O)CCC)C(=O)N[C@@H](CC(C)C)C(=O)NC(C)(C)C(=O)N[C@@H](CC(C)C)C(=O)NCCC(=O)N[C@@H](C)CNCCO (Butyryl-P[Nva(5-pentanoyl)][Aib][Aib][X1]L[Aib]L[βAla]-{NH((S)CH(Me)CH2NHC2H4OH)}) |
| 0.025 | 0.028 | 0.014 | 0.059 | CCCCCC[C@@H](C)C[C@H](NC(=O)C(C)(C)NC(=O)C(C)(C)NC(=O)[C@H](CCCCO)NC(=O)[C@@H]1CCCN1C(=O)CCC)C(=O)N[C@@H](CC(C)C)C(=O)NC(C)(C)C(=O)N[C@@H](CC(C)C)C(=O)NCCC(=O)N[C@@H](C)CNCCO (Butyryl-P[X7][Aib][Aib][X1]L[Aib]L[βAla]-{NH((S)CH(Me)CH2NHC2H4OH)}) |
| 0.059 | 0.382 | 0.232 | 0.28 | CCCCCCCCCC[C@H](NC(=O)[C@@H]1CCCN1C(=O)CCC)C(=O)NC(C)(C)C(=O)NC(C)(C)C(=O)N[C@@H](C[C@H](C)CCCCCC)C(=O)N[C@@H](CC(C)C)C(=O)NC(C)(C)C(=O)N[C@@H](CC(C)C)C(=O)NCCC(=O)N[C@@H](C)CNCCO (Butyryl-P[Gly(decyl)][Aib][Aib][X1]L[Aib]L[βAla]-{NH((S)CH(Me)CH2NHC2H4OH)}) |
| 0.02 | 0.008 | 0.008 | 0.1 | CCCCCC[C@@H](C)C[C@H](NC(=O)C(C)(C)NC(=O)C(C)(C)NC(=O)[C@H](CCCC(O)CCCC)NC(=O)[C@@H]1CCCN1C(=O)CCC)C(=O)N[C@@H](CC(C)C)C(=O)NC(C)(C)C(=O)N[C@@H](CC(C)C)C(=O)NCCC(=O)N[C@@H](C)CNCCO (mixture of isomers) |
| 0.03 | 0.03 | 0.02 | 0.108 | CCCCCC[C@@H](C)C[C@H](NC(=O)C(C)(C)NC(=O)C(C)(C)NC(=O)[C@H](CCO)NC(=O)[C@@H]1CCCN1C(=O)CCC)C(=O)N[C@@H](CC(C)C)C(=O)NC(C)(C)C(=O)N[C@@H](CC(C)C)C(=O)NCCC(=O)N[C@@H](C)CNCCO (Butyryl-P[hSer][Aib][Aib][X1]L[Aib]L[βAla]-{NH((S)CH(Me)CH2NHC2H4OH)}) |
| > 1 | > 1 | > 1 | > 1 | CCCCCC[C@@H](C)C[C@H](NC(=O)C(C)(C)NC(=O)C(C)(C)NC(=O)[C@H](CCCCN)NC(=O)[C@@H]1CCCN1C(=O)CCC)C(=O)N[C@@H](CC(C)C)C(=O)NC(C)(C)C(=O)N[C@@H](CC(C)C)C(=O)NCCC(=O)N[C@@H](C)CNCCO (Butyryl-PK[Aib][Aib][X1]L[Aib]L[βAla]-{NH((S)CH(Me)CH2NHC2H4OH)}) |
| 0.074 | 0.127 | 0.066 | > 0.5 | CCCCCC[C@@H](C)C[C@H](NC(=O)C(C)(C)NC(=O)C(C)(C)NC(=O)[C@H](CO)NC(=O)[C@@H]1CCCN1C(=O)CCC)C(=O)N[C@@H](CC(C)C)C(=O)NC(C)(C)C(=O)N[C@@H](CC(C)C)C(=O)NCCC(=O)N[C@@H](C)CNCCO (Butyryl-PS[Aib][Aib][X1]L[Aib]L[βAla]-{NH((S)CH(Me)CH2NHC2H4OH)}) |
